Source: ChEMBL document CHEMBL4715794, “Design, Synthesis, and Biological Evaluation of Novel Cyclic Adenosine-Inosine Monophosphate (cAIMP) Analogs That Activate Stimulator of Interferon Genes (STING)” (J Med Chem, 2016)
pEC50: −log10 of the molar value. Activity calls are given as the source filed them. The rule behind the calls is not given here.

What was measured:
Nuclease P1 [1] = molecular target: T1, Nuclease P1 (Penicillium citrinum, UniProt P24289); test: Stability in presence of nuclease P1 assessed as half life at 7 ug incubated for 2 hrs by HPLC analysis; format: ADME; settings: nuclease P1 (isolated enzyme), dose 7 µg
T1 sequence (P24289 whole entry): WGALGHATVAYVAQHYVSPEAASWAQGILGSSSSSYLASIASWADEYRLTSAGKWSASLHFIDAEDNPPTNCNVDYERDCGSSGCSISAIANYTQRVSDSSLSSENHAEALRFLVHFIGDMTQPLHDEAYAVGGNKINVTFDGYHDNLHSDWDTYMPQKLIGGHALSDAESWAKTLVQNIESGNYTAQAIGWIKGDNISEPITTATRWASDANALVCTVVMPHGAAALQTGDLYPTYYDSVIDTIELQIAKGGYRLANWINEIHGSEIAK
Method in brief: (§1)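 7 µg CDN incubated at 37 °C with 2.5 mU NP1 in 30 mM acetate buffer, 2 mM ZnCl2, pH 5.3 (water control). Aliquots taken from 0 to 2 h, heated 100 °C for 2 min, frozen, then analysed by reverse-phase UPLC with UV detection.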

[2] = molecular target: T2, Stimulator of interferon genes protein (Mus musculus, UniProt Q3TBT3); test: Activation of STING in mouse RAW-Lucia ISG cells assessed as induction of type I IFNs stimulation by measuring induction of IRF pathway incubated for 48 hrs by luciferase reporter gene assay; format: cell-based
T2 sequence (Q3TBT3 whole entry): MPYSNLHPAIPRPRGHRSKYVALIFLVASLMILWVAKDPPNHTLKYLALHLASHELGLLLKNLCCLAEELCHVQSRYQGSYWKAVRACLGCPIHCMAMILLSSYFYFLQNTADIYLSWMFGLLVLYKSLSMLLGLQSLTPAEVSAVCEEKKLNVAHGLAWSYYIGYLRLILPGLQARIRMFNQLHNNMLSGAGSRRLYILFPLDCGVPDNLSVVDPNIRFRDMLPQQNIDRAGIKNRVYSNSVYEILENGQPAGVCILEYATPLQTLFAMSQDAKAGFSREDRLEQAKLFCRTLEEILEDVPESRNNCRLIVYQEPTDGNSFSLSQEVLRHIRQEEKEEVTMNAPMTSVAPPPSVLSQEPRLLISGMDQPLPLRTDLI
Method in brief: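 Cells (~100,000/well) stimulated 48 h at 37 °C, 5% CO2, with saline vehicle or compound in saline at seven concentrations. Luciferase reporter read with Quanti-Luc. EC50 from log(agonist) dose-response fit; mean ± SD of three independent experiments.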

[3] = molecular target: T3, Stimulator of interferon genes protein (Mus musculus) (UniProt Q3TBT3); test: Activation of STING in mouse RAW-Lucia ISG cells assessed as induction of type I IFNs stimulation by measuring induction of IRF pathway incubated for 48 hrs by luciferase reporter gene assay relative to 2',3'-cGAMP; format: cell-based; settings: filed as activator
T3 sequence (whole entry): T2 sequence (Q3TBT3 whole entry)
Method in brief: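 RAW-Lucia ISG cells (~100,000/well), 48 h at 37 °C, 5% CO2, compound in saline at seven concentrations, Quanti-Luc luciferase read-out. Emax taken as fitted top plateau, normalized to the 2',3'-cGAMP response in each assay; mean percentage ± SD of three independent experiments.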

RAW [4] = test: Induction of type I IFN production in mouse RAW-Lucia ISG-KO-STING cells at 0.08 to 60 ug/ml incubated for 48 hrs by luciferase reporter gene assay; format: functional, cell-based; settings: dose 0.08-60 µg/ml
[5] = molecular target: T4, Stimulator of interferon genes protein (Homo sapiens, UniProt Q86WV6); test: Activation of STING in human blood assessed as induction of type I IFNs incubated for 18 to 20 hrs by QUANTI-Blue assay; format: tissue-based
[6] = Stability in presence of snake venom phosphodiesterase assessed as parent compound remaining level at 7 ug incubated for >2 hrs by HPLC analysis; format: ADME; settings: at 7 µg
[7] = Stability in presence of snake venom phosphodiesterase assessed as parent compound remaining level at 7 ug incubated for 2 hrs by HPLC analysis; format: ADME; settings: in vitro, at 7 µg
Method in brief: (§2)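 7 µg of each CDN incubated at 37 °C in a water bath with 21 µL of enzyme solution (160 µg snake venom phosphodiesterase in PBS with 0.6 mM MgCl2), with water as the no-enzyme control. Aliquots were taken at time points from 0 to 2 h, heated at 100 °C for 2 min, frozen, then injected onto a C18 UHPLC column with UV detection to follow the parent compound.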

[8] = molecular target: T5, ENPP1 (ectonucleotide pyrophosphatase/phosphodiesterase family member 1) (Homo sapiens, UniProt P22413); test: Stability in presence of ENPP1 ( unknown origin) assessed as half life by HPLC analysis; settings: ENPP1 (isolated enzyme, unknown origin)
T5 sequence (P22413 whole entry): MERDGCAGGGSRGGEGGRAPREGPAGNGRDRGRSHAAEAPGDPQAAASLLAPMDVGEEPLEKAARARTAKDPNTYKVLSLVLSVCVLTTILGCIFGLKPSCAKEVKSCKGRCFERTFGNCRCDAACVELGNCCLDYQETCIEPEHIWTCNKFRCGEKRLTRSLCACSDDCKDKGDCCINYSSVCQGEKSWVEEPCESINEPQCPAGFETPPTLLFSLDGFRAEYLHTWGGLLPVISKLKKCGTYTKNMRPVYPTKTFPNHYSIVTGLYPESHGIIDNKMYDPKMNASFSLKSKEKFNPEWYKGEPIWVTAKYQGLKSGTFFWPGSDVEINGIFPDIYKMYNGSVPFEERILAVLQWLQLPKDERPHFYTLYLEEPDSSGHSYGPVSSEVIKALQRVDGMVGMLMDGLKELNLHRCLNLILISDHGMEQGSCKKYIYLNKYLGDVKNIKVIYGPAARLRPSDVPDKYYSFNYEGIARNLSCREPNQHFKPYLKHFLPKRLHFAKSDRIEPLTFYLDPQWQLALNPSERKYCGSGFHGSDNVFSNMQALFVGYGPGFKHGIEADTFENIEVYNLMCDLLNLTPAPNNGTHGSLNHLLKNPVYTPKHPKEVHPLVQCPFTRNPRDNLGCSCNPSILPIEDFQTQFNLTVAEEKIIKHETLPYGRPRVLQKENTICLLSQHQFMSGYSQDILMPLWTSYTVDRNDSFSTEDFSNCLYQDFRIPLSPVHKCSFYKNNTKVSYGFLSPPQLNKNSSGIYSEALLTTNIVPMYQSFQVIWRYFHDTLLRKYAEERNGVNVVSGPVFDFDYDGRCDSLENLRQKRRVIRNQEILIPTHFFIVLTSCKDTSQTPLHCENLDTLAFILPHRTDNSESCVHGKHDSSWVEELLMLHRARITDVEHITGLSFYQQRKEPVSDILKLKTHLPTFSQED

[9] = molecular target: T4, Stimulator of interferon genes protein; test: Activation of STING in human blood assessed as increase in IL-1 production at 10 ug/ml incubated for 18 to 20 hrs by QUANTI-Blue assay; format: tissue-based; settings: filed as activator, time 18-20 hrs
Method in brief: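 Whole blood from healthy donors, diluted 1:2 in RPMI with sodium pyruvate, incubated 18–20 h at 37 °C with CDN in saline. Supernatants assayed on HEK-Blue IL-1R reporter cells (~50,000/well, ~20 h, 37 °C), SEAP read with QUANTI-Blue. Fold induction over unstimulated; mean of fifteen donors over three experiments.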

Nuclease P1 [10] = molecular target: T1, Nuclease P1; test: Stability in presence of nuclease P1 assessed as parent compound remaining level at 7 ug incubated for 2 hrs by HPLC analysis; format: ADME; settings: at 7 µg; for Stabilty: in vitro, 2 h; method in brief: as §1
[11] = system: snake venom phosphodiesterase; test: (§3) Stability in presence of snake venom phosphodiesterase assessed as parent compound degradation at 7 ug incubated for 2 hrs by HPLC analysis; format: ADME; settings: snake venom phosphodiesterase, read-out: Drug degradation; method in brief: as §2
RAW [12] = test: Induction of type I IFN production in mouse RAW-Lucia ISG-KO-STING cells at 0.08 to 100 ug/ml incubated for 48 hrs by luciferase reporter gene assay; format: functional, cell-based; settings: dose 0.08-100 µg/ml
[13] = as §3; format: ADME; settings: in vivo, 2 h; method in brief: as §2

T4 sequence (Q86WV6 whole entry): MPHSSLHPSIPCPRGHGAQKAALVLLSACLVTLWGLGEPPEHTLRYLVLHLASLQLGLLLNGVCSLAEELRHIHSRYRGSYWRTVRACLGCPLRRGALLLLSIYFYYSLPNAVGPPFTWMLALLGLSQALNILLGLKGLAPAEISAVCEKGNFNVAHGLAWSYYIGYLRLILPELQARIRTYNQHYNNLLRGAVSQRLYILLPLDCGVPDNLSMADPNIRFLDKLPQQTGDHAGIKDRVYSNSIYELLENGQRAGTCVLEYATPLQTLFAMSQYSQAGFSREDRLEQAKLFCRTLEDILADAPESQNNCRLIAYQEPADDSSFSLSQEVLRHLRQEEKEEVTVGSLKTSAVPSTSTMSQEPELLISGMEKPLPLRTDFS

| SMILES | pEC50 [2] | Emax [3] [%] | Activity (RAW [4]) | pEC50 [5] | Stabilty [7] | further results |
| --- | --- | --- | --- | --- | --- | --- |
| Nc1ncnc2c1ncn2[C@@H]1O[C@@H]2COP(=O)(O)O[C@@H]3[C@H](O)[C@@H](COP(=O)(O)O[C@H]2[C@H]1O)O[C@H]3n1cnc2c(=O)[nH]cnc21 | 5.21 | 85 | inactive |  |  | half-life at 7 ug (Nuclease P1 [1]): 7.1 min |
| Nc1ncnc2c1ncn2[C@@H]1O[C@@H]2COP(=O)(O)O[C@H]3C[C@H](n4cnc5c(O)ncnc54)O[C@@H]3COP(=O)(O)O[C@H]2[C@H]1F | 5.04 | 99 | inactive | 5.44 |  |  |
| Nc1ncnc2c1ncn2[C@H]1C[C@@H]2OP(=O)(S)OC[C@H]3O[C@@H](n4cnc5c(O)ncnc54)[C@H](F)[C@@H]3OP(=O)(S)OC[C@H]2O1 (stereo partly specified) | 5.66 | 83 | inactive | 5.33 | Stable | Stabilty [6]: Stable |
| Nc1nc2c(ncn2[C@@H]2O[C@@H]3COP(=O)(O)O[C@H]4[C@@H](O)[C@H](n5cnc6c(N)ncnc65)O[C@@H]4COP(=O)(O)O[C@@H]2C3)c(=O)[nH]1 |  |  |  |  |  | half-life [8]: 60 min |
| Nc1ncnc2c1ncn2[C@@H]1O[C@@H]2COP(=O)(S)O[C@H]3[C@@H](F)[C@H](n4cnc5c(O)ncnc54)O[C@@H]3COP(=O)(S)O[C@H]2[C@H]1F (stereo partly specified) | 6.22 | 104 | inactive | 6.40 | Stable | Activity [9]: Active; Stabilty [6]: Stable; Stabilty (Nuclease P1 [10]): Stable |
| Nc1ncnc2c1ncn2[C@H]1C[C@@H]2OP(=O)(O)OC[C@H]3O[C@@H](n4cnc5c(O)ncnc54)C[C@@H]3OP(=O)(O)OC[C@H]2O1 | 4.94 | 91 | inactive | 5.00 | Stable | half-life at 7 ug (Nuclease P1 [1]): 5.7 min; metabolised at 2 h, 7 ug [11]: < 40% |
| Nc1ncnc2c1ncn2[C@H]1C[C@@H]2OP(=O)(O)OC[C@H]3O[C@@H](n4cnc5c(O)ncnc54)[C@H](F)[C@@H]3OP(=O)(O)OC[C@H]2O1 | 5.30 | 93 | inactive | 5.55 | Stable |  |
| Cc1ccc2c(=O)c3cccc(CC(=O)O)c3oc2c1C |  |  |  |  |  | Activity (RAW [12]): inactive |
| Nc1nc2c(ncn2[C@@H]2O[C@@H]3COP(=O)(O)O[C@H]4[C@@H](O)[C@H](n5cnc6c(N)ncnc65)O[C@@H]4COP(=O)(O)O[C@@H]2[C@@H]3O)c(=O)[nH]1 |  |  | inactive |  | Stable | half-life [8]: 60 min; remaining at 2 h, 7 ug (Nuclease P1 [10]; nuclease P1 (isolated enzyme), time 2 hrs, read-out: Stabilty): 83% |
| Nc1ncnc2c1ncn2[C@@H]1O[C@@H]2COP(=O)(O)O[C@@H]3[C@H](O)[C@@H](COP(=O)(O)O[C@@H]1[C@@H]2O)O[C@H]3n1cnc2c(O)ncnc21 |  | 95 | inactive |  |  |  |
| Nc1ncnc2c1ncn2[C@@H]1O[C@@H]2COP(=O)(O)O[C@H]3[C@@H](O)[C@H](n4cnc5c(O)ncnc54)O[C@@H]3COP(=O)(O)O[C@H]2[C@H]1O |  | 107 | inactive |  |  | half-life at 7 ug (Nuclease P1 [1]): 23.1 min; Stabilty [13]: Unstable |
| Nc1ncnc2c1ncn2[C@@H]1O[C@@H]2COP(=O)(O)O[C@H]3[C@@H](F)[C@H](n4cnc5c(O)ncnc54)O[C@@H]3COP(=O)(O)O[C@H]2[C@H]1F | 5.29 | 90 | inactive | 6.15 | Stable | Activity [9]: Active; Stabilty (Nuclease P1 [10]): Stable |
| Nc1ncnc2c1ncn2[C@@H]1O[C@@H]2COP(=O)(S)O[C@H]3[C@@H](O)[C@H](n4cnc5c(O)ncnc54)O[C@@H]3COP(=O)(S)O[C@H]2[C@H]1O (stereo partly specified) | 5.40 | 115 | inactive | 4.97 | Stable | Stabilty (Nuclease P1 [10]): Stable |
| Nc1ncnc2c1ncn2[C@@H]1O[C@@H]2COP(=O)(O)O[C@H]3[C@@H](O)[C@H](n4cnc5c(O)ncnc54)O[C@@H]3COP(=O)(O)O[C@@H]1[C@@H]2O |  | 85 | inactive |  |  |  |
